Published values gathered from unrelated publications.
Each line is one published result; the experiments were not run side by side.
KIT L576P: Mast/stem cell growth factor receptor Kit (KIT, Homo sapiens, UniProt P10721, L576P)
KIT A829P: Mast/stem cell growth factor receptor Kit (KIT, Homo sapiens, UniProt P10721, A829P)
KIT V559D/V654A: Mast/stem cell growth factor receptor Kit (KIT, Homo sapiens, UniProt P10721, V559D/V654A)
KIT D816V: Mast/stem cell growth factor receptor Kit (KIT, Homo sapiens, UniProt P10721, D816V)
KIT T670I/V559D: Mast/stem cell growth factor receptor Kit (KIT, Homo sapiens, UniProt P10721, T670I/V559D)
KIT: Mast/stem cell growth factor receptor Kit (KIT, Homo sapiens, UniProt P10721)
KIT V559D: Mast/stem cell growth factor receptor Kit (KIT, Homo sapiens, UniProt P10721, V559D)

SMILES | target | read-out | method | concentration | remaining binding [%]
c1cnn2ncc(-c3ccnc(N4CCC45COC5)n3)c2c1 | KIT L576P | binding | – | 1 µM | 70
Cc1cnc(Nc2ccc(C(=O)N3CCC(N4CCCC4)CC3)cc2)nc1-c1cc2ccccc2s1 | KIT L576P | binding | competition with immobilised ligand | 1 µM | 1
CN(C)C(=O)Cn1cc(-c2nc(C3(c4ccc(-c5cnc(N)nc5)cc4)CC3)no2)cn1 | KIT A829P | cell-free assay | competition with immobilised ligand | 1 µM | 93
COc1ccnn2ncc(-c3ccnc(N(C)C)n3)c12 | KIT V559D/V654A | binding | – | 1 µM | 100
Cc1nc(C2CCN(C(=O)c3ccc(OC(F)(F)F)cc3N)CC2)c2ncc(N3CCN(C)CC3)cc2n1 | KIT L576P | cell-free assay | competition with immobilised ligand | 1 µM | 87
CC1CCCN1c1nccc(-c2cnn3ncccc23)n1 (stereo not drawn) | KIT D816V | binding | – | 1 µM | 100
O=C(NCC1CCOCC1)c1n[nH]cc1NC(=O)c1c(F)cccc1F | KIT T670I/V559D | binding | competition with immobilised ligand | 1 µM | 100
CN(C(=O)c1ccccc1)c1cc(N(C)c2ccc3c(c2)CCc2ccc(C(=O)NCCN4CCOCC4)cc2C3=O)ccc1F | KIT T670I/V559D | cell-free assay | competition with immobilised ligand | 1 µM | 99
C[C@@H]1CN(c2ccc3ncc(-c4ccc5[nH]nc(C6CC6)c5c4)n3n2)C[C@H](C)O1 | KIT | binding | competition with immobilised ligand | 50 nM | 96
COc1cnc(Nc2cccc(S(N)(=O)=O)c2)nc1N1CCN(c2ccccc2)C(=O)C1 | KIT V559D | binding | competition with immobilised ligand | 1 µM | 98
C[C@H]1CCN(c2nccc(-c3cnn4ncccc34)n2)C1 | KIT A829P | binding | – | 1 µM | 83
O=C(c1ccc(Nc2ncc(Cl)c(-c3cc4ccccc4s3)n2)cc1)N1CCC(N2CCCC2)CC1 | KIT V559D/V654A | binding | competition with immobilised ligand | 1 µM | 50
COc1cnc(Nc2cccc(S(N)(=O)=O)c2)nc1N1CCN(c2ccccc2)CC1 | KIT | binding | competition with immobilised ligand | 1 µM | 93
NS(=O)(=O)c1cc(NC(=O)Cc2ccccc2)ccc1Oc1cccc(Cl)c1 | KIT | cell-free assay | competition with immobilised ligand | 1 µM | 89
CN1CCN(c2ccc(Nc3nccc(-c4cccc([N+](=O)[O-])c4)n3)cc2C(F)(F)F)CC1 | KIT A829P | binding | – | 10 µM | 4.3
CN(CCCC(F)(F)F)c1nccc(-c2cnn3ncccc23)n1 | KIT D816V | binding | – | 1 µM | 88
CCN1CCN(Cc2ccc(C(=O)Nc3ccc(C)c(Oc4ccc5c(c4)CC(=O)N5)c3)cc2C(F)(F)F)CC1 | KIT D816V | binding | competition with immobilised ligand | 1 µM | 81
FC(F)(F)c1ccc2c(c1)nc(-c1cccnc1)n2C1CC1 | KIT V559D | cell-free assay | competition with immobilised ligand | 1 µM | 100
C[C@@H](c1ccc(-n2cnc3c(N)ncnc32)cc1)N1CCc2nn(C)c(Cc3ccccc3)c2C1=O | KIT L576P | binding | competition with immobilised ligand | 0.1 µM | 17
O=C(NCc1ncc(C(F)(F)F)cc1Cl)c1ccc2c(c1)C1(CCS(=O)(=O)CC1)[C@H](C1CC1)N2S(=O)(=O)c1ccc(F)cc1 | KIT | cell-free assay | competition with immobilised ligand | 1 µM | 100
N[C@@H]1CCN(c2nccc(-c3cnn4ncccc34)n2)C1 | KIT L576P | binding | – | 1 µM | 97
CCCOc1ccc([C@H]2[C@H](C(=O)O)[C@@H](c3ccc4c(c3)OCO4)CN2CC(=O)Nc2c(CC)cccc2CC)cc1 | KIT V559D/V654A | cell-free assay | competition with immobilised ligand | 1 µM | 98
Cc1cnn2ncc(-c3ccnc(N(C)C)n3)c2c1 | KIT T670I/V559D | binding | – | 1 µM | 100
O=C(NCCCN1CCOCC1)c1ccc(Nc2nccc(-c3cc4ccccc4s3)n2)cc1 | KIT | binding | competition with immobilised ligand | 1 µM | 63
